From ChEMBL document CHEMBL5376013, “Design, synthesis and biological evaluation of novel morpholinopyrimidine-5-carbonitrile derivatives as dual PI3K/mTOR inhibitors” (RSC Med Chem, 2024)

Assays:
Type in all cases: functional
Settings in all cases: read-out: GI
[1] = tested on: MDA-MB-468; assay: Antitumor activity against human MDA-MB-468 cells assessed as growth inhibition at 10 uM relative to control
Summary of the method: (§1)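 After drug addition, plates were incubated 48 h at 37 °C under 5% CO2. Adherent cells were fixed with cold TCA (10% final, 60 min, 4 °C) and suspension cells with 16% final TCA. Staining used 0.4% SRB in 1% acetic acid, solubilized in 10 mM trizma, read at A515. Percent growth was calculated from time-zero, control and treated absorbances.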

[2] = tested on: A498; assay: Antitumor activity against human A498 cells assessed as growth inhibition at 10 uM relative to control; summary of the method: as §1
[3] = tested on: RPMI-8226; assay: Antitumor activity against human RPMI-8226 cells assessed as growth inhibition at 10 uM relative to control; summary of the method: as §1
[4] = tested on: SF-295; assay: Antitumor activity against human SF-295 cells assessed as growth inhibition at 10 uM relative to control; summary of the method: as §1
[5] = tested on: SF-539; assay: Antitumor activity against human SF-539 cells assessed as growth inhibition at 10 uM relative to control; summary of the method: as §1
[6] = tested on: SK-MEL-5; assay: Antitumor activity against human SK-MEL-5 cells assessed as growth inhibition at 10 uM relative to control
Summary of the method: (§2)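 Drug exposure 48 h at 37 °C, 5% CO2. Adherent cells fixed with cold TCA (10% final), suspension cells with TCA (16% final). Stained with 0.4% SRB in 1% acetic acid, dissolved in 10 mM Tris, A515. Growth relative to time-zero and untreated control.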

[7] = tested on: U-251; assay: Antitumor activity against human U-251 cells assessed as growth inhibition at 10 uM relative to control; summary of the method: as §2
[8] = tested on: CCRF-CEM; assay: Antitumor activity against human CCRF-CEM cells assessed as growth inhibition at 10 uM relative to control; summary of the method: as §1
[9] = tested on: SK-MEL-2; assay: Antitumor activity against human SK-MEL-2 cells assessed as growth inhibition at 10 uM relative to control; summary of the method: as §1
[10] = tested on: T47D; assay: Antitumor activity against human T47D cells assessed as growth inhibition at 10 uM relative to control; summary of the method: as §2
[11] = tested on: HCT-116; assay: Antitumor activity against human HCT-116 cells assessed as growth inhibition at 10 uM relative to control; summary of the method: as §1
[12] = tested on: A549; assay: Antitumor activity against human A549 cells assessed as growth inhibition at 10 uM relative to control; summary of the method: as §1
[13] = tested on: SW-620; assay: Antitumor activity against human SW-620 cells assessed as growth inhibition at 10 uM relative to control; summary of the method: as §2
[14] = tested on: HOP-62; assay: Antitumor activity against human HOP-62 cells assessed as growth inhibition at 10 uM relative to control; summary of the method: as §1
[15] = tested on: Malme-3M; assay: Antitumor activity against human Malme-3M cells assessed as growth inhibition at 10 uM relative to control; summary of the method: as §1
[16] = tested on: MDA-MB-435; assay: Antitumor activity against human MDA-MB-435 cells assessed as growth inhibition at 10 uM relative to control; summary of the method: as §1
[17] = tested on: SR; assay: Antitumor activity against human SR cells assessed as growth inhibition at 10 uM relative to control; summary of the method: as §2
[18] = tested on: NCI-H226; assay: Antitumor activity against human NCI-H226 cells assessed as growth inhibition at 10 uM relative to control; summary of the method: as §1
[19] = tested on: HCT-15; assay: Antitumor activity against human HCT-15 cells assessed as growth inhibition at 10 uM relative to control; summary of the method: as §1
[20] = tested on: NCI-H23; assay: Antitumor activity against human NCI-H23 cells assessed as growth inhibition at 10 uM relative to control; summary of the method: as §1
[21] = tested on: K562; assay: Antitumor activity against human K562 cells assessed as growth inhibition at 10 uM relative to control; summary of the method: as §1
[22] = tested on: SF-268; assay: Antitumor activity against human SF-268 cells assessed as growth inhibition at 10 uM relative to control; summary of the method: as §1
[23] = tested on: HT-29; assay: Antitumor activity against human HT-29 cells assessed as growth inhibition at 10 uM relative to control; summary of the method: as §1
[24] = tested on: TK-10; assay: Antitumor activity against human TK-10 cells assessed as growth inhibition at 10 uM relative to control; summary of the method: as §2
[25] = tested on: CAKI-1; assay: Antitumor activity against human CAKI-1 cells assessed as growth inhibition at 10 uM relative to control; summary of the method: as §1
[26] = tested on: MDA-MB-231; assay: Antitumor activity against human MDA-MB-231 cells assessed as growth inhibition at 10 uM relative to control; summary of the method: as §1
[27] = tested on: UACC-62; assay: Antitumor activity against human UACC-62 cells assessed as growth inhibition at 10 uM relative to control; summary of the method: as §2
[28] = tested on: RXF 393; assay: Antitumor activity against human RXF 393 cells assessed as growth inhibition at 10 uM relative to control; summary of the method: as §1
[29] = tested on: COLO 205; assay: Antitumor activity against human COLO 205 cells assessed as growth inhibition at 10 uM relative to control; summary of the method: as §1
[30] = tested on: HL-60; assay: Antitumor activity against human HL-60 cells assessed as growth inhibition at 10 uM relative to control; summary of the method: as §1
[31] = tested on: MOLT-4; assay: Antitumor activity against human MOLT-4 cells assessed as growth inhibition at 10 uM relative to control; summary of the method: as §1
[32] = tested on: UO-31; assay: Antitumor activity against human UO-31 cells assessed as growth inhibition at 10 uM relative to control; summary of the method: as §2
[33] = tested on: SNB-75; assay: Antitumor activity against human SNB-75 cells assessed as growth inhibition at 10 uM relative to control; summary of the method: as §2
[34] = tested on: IGROV-1; assay: Antitumor activity against human IGROV-1 cells assessed as growth inhibition at 10 uM relative to control; summary of the method: as §1
[35] = tested on: ACHN; assay: Antitumor activity against human ACHN cells assessed as growth inhibition at 10 uM relative to control; summary of the method: as §1
[36] = tested on: DU-145; assay: Antitumor activity against human DU-145 cells assessed as growth inhibition at 10 uM relative to control; summary of the method: as §1
[37] = tested on: LOX IMVI; assay: Antitumor activity against human LOX IMVI cells assessed as growth inhibition at 10 uM relative to control; summary of the method: as §1
[38] = tested on: Hs-578T; assay: Antitumor activity against human Hs-578T cells assessed as growth inhibition at 10 uM relative to control; summary of the method: as §1
[39] = tested on: NCI/ADR-RES; assay: Antitumor activity against human NCI-ADR-RES cells assessed as growth inhibition at 10 uM relative to control; summary of the method: as §1
[40] = tested on: 786-0; assay: Antitumor activity against human 786-0 cells assessed as growth inhibition at 10 uM relative to control; summary of the method: as §1
[41] = tested on: OVCAR-8; assay: Antitumor activity against human OVCAR-8 cells assessed as growth inhibition at 10 uM relative to control; summary of the method: as §1
[42] = tested on: SN12C; assay: Antitumor activity against human SN12C cells assessed as growth inhibition at 10 uM relative to control; summary of the method: as §2
[43] = tested on: HOP-92; assay: Antitumor activity against human HOP-92 cells assessed as growth inhibition at 10 uM relative to control; summary of the method: as §1
[44] = tested on: MCF7; assay: Antitumor activity against human MCF7 cells assessed as growth inhibition at 10 uM relative to control; summary of the method: as §1
[45] = tested on: SK-OV-3; assay: Antitumor activity against human SK-OV-3 cells assessed as growth inhibition at 10 uM relative to control; summary of the method: as §2
[46] = tested on: NCI-H522; assay: Antitumor activity against human NCI-H522 cells assessed as growth inhibition at 10 uM relative to control; summary of the method: as §1

SMILES: N#Cc1c(-c2ccc(Cl)cc2)nc(N/N=C/c2cccc(Br)c2)nc1N1CCOCC1
- inhibition of growth at 10 µM [1]: 23.3%
- inhibition of growth at 10 µM [2]: < 1%
- inhibition of growth at 10 µM [3]: 44%
- inhibition of growth at 10 µM [4]: < 1%
- inhibition of growth at 10 µM [5]: 21.2%
- inhibition of growth at 10 µM [6]: 14.4%
- inhibition of growth at 10 µM [7]: 38.4%
- inhibition of growth at 10 µM [8]: 49.7%
- inhibition of growth at 10 µM [9]: < 1%
- inhibition of growth at 10 µM [10]: 32.5%
- inhibition of growth at 10 µM [11]: 38.5%
- inhibition of growth at 10 µM [12]: 19.6%
- inhibition of growth at 10 µM [13]: 68.5%
- inhibition of growth at 10 µM [14]: < 1%
- inhibition of growth at 10 µM [15]: < 1%
- inhibition of growth at 10 µM [16]: < 1%
- inhibition of growth at 10 µM [17]: < 1%
- inhibition of growth at 10 µM [18]: 28.8%
- inhibition of growth at 10 µM [19]: 91.6%
- inhibition of growth at 10 µM [20]: < 1%
- inhibition of growth at 10 µM [21]: 87.4%
- inhibition of growth at 10 µM [22]: 10.8%
- inhibition of growth at 10 µM [23]: 71%
- inhibition of growth at 10 µM [24]: < 1%
- inhibition of growth at 10 µM [25]: 1%
- inhibition of growth at 10 µM [26]: < 1%
- inhibition of growth at 10 µM [27]: < 1%
- inhibition of growth at 10 µM [28]: < 1%
- inhibition of growth at 10 µM [29]: 56%
- inhibition of growth at 10 µM [30]: 59.4%
- inhibition of growth at 10 µM [31]: 63.9%
- inhibition of growth at 10 µM [32]: 48.8%
- inhibition of growth at 10 µM [33]: 23.2%
- inhibition of growth at 10 µM [34]: 16.4%
- inhibition of growth at 10 µM [35]: 28.5%
- inhibition of growth at 10 µM [36]: 40.4%
- inhibition of growth at 10 µM [37]: 20.2%
- inhibition of growth at 10 µM [38]: 17.9%
- inhibition of growth at 10 µM [39]: < 1%
- inhibition of growth at 10 µM [40]: 38.2%
- inhibition of growth at 10 µM [41]: < 1%
- inhibition of growth at 10 µM [42]: < 1%
- inhibition of growth at 10 µM [43]: 28.8%
- inhibition of growth at 10 µM [44]: < 27.5%
- inhibition of growth at 10 µM [45]: < 1%
- inhibition of growth at 10 µM [46]: < 1%

SMILES: N#Cc1c(-c2ccc(Cl)cc2)nc(N/N=C/c2ccco2)nc1N1CCOCC1
- inhibition of growth at 10 µM [1]: 69.1%
- inhibition of growth at 10 µM [2]: < 1%
- inhibition of growth at 10 µM [3]: 33.5%
- inhibition of growth at 10 µM [4]: 26.2%
- inhibition of growth at 10 µM [5]: 24.7%
- inhibition of growth at 10 µM [6]: 19.1%
- inhibition of growth at 10 µM [7]: < 1%
- inhibition of growth at 10 µM [8]: 11.3%
- inhibition of growth at 10 µM [9]: 17.7%
- inhibition of growth at 10 µM [10]: 76.8%
- inhibition of growth at 10 µM [11]: 23.9%
- inhibition of growth at 10 µM [12]: 21.1%
- inhibition of growth at 10 µM [13]: 17.8%
- inhibition of growth at 10 µM [14]: 33.6%
- inhibition of growth at 10 µM [15]: 57.6%
- inhibition of growth at 10 µM [16]: 20.6%
- inhibition of growth at 10 µM [17]: < 1%
- inhibition of growth at 10 µM [18]: 59.4%
- inhibition of growth at 10 µM [19]: 19.7%
- inhibition of growth at 10 µM [20]: 29.2%
- inhibition of growth at 10 µM [21]: < 1%
- inhibition of growth at 10 µM [22]: 25.5%
- inhibition of growth at 10 µM [23]: 13%
- inhibition of growth at 10 µM [24]: 37.6%
- inhibition of growth at 10 µM [25]: < 1%
- inhibition of growth at 10 µM [26]: 25.5%
- inhibition of growth at 10 µM [27]: 41.8%
- inhibition of growth at 10 µM [28]: < 1%
- inhibition of growth at 10 µM [29]: 24.8%
- inhibition of growth at 10 µM [30]: < 1%
- inhibition of growth at 10 µM [31]: 17%
- inhibition of growth at 10 µM [32]: 72.9%
- inhibition of growth at 10 µM [33]: 89.7%
- inhibition of growth at 10 µM [34]: 74.2%
- inhibition of growth at 10 µM [35]: 23.3%
- inhibition of growth at 10 µM [36]: 14.6%
- inhibition of growth at 10 µM [37]: 21.3%
- inhibition of growth at 10 µM [38]: 31.8%
- inhibition of growth at 10 µM [39]: 24.2%
- inhibition of growth at 10 µM [40]: 25.9%
- inhibition of growth at 10 µM [41]: 21.1%
- inhibition of growth at 10 µM [42]: 17.9%
- inhibition of growth at 10 µM [43]: 59.4%
- inhibition of growth at 10 µM [44]: < 73.8%
- inhibition of growth at 10 µM [45]: 50.6%
- inhibition of growth at 10 µM [46]: 37.7%
